Test results reported in ChEMBL document CHEMBL3603811, “Design, chemical synthesis and biological evaluation of 3-spiromorpholinone/3-spirocarbamate androsterone derivatives as inhibitors of 17β-hydroxysteroid dehydrogenase type 3” (Bioorg Med Chem, 2015).

Assays:
[1] = system: LAPC4; experiment: Androgenic activity in human LAPC4 cells expressing androgen receptor assessed as induction of cell proliferation at 0.1 uM after 3 days by MTS assay relative to control; assay type: functional
In short: (§1)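 LAPC-4 (AR+) cells in RPMI-1640 with 5% dextran-coated charcoal-treated FBS to remove hormones. Triplicate cultures of 10,000 cells preincubated 24 h at 37 °C, 5% CO2. Compounds from 10^-2 M DMSO stock, diluted in medium, added for 3 days (final DMSO 0.05%; vehicle controls). Growth read by MTS. Androgenicity = % proliferation minus basal set at 100%.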

[2] = system: LAPC4; experiment: Androgenic activity in human LAPC4 cells expressing androgen receptor assessed as induction of cell proliferation at 1 uM after 3 days by MTS assay relative to control; assay type: functional; in short: as §1
[3] = biological target: T1, 17-beta-hydroxysteroid dehydrogenase type 3 (Rattus norvegicus) (UniProt O54939); experiment: Inhibition of 17beta-HSD3 in rat testes microsomes using [14C]-4-androstene-3,17-dione as substrate measured based on 4% of initial enzyme transformation at 1 uM after 2 hrs; conditions: Testis
T1 sequence (whole entry): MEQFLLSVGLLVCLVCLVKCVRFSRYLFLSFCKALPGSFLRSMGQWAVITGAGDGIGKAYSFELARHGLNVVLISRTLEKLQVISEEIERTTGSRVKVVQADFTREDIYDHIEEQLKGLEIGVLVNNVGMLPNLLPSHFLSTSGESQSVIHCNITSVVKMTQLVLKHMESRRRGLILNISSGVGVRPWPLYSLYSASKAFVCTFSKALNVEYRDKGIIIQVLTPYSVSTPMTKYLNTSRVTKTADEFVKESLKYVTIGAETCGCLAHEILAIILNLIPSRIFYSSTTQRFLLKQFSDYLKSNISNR
In short: (§2)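 Rat testis microsomes: homogenate in phosphate/sucrose/EDTA buffer pH 7.5 with protease inhibitors, spun 12,500g, then pellet from 100,000g, at 4 °C. Reaction 2 h at 37 °C in 50 mM sodium phosphate pH 7.4, 20% glycerol, 1 mM EDTA, with NADPH and [14C]-Δ4-dione (50 nM). Inhibitor in DMSO. [14C]-T and substrate identified against reference steroids and quantified. Percent transformation and percent inhibition calculated.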

[4] = biological target: T1, 17-beta-hydroxysteroid dehydrogenase type 3 (Rattus norvegicus); experiment: Inhibition of 17beta-HSD3 in rat testes microsomes using [14C]-4-androstene-3,17-dione as substrate measured based on 18% of initial enzyme transformation at 0.1 uM after 2 hrs; conditions: Testis; in short: as §2
[5] = biological target: T1, 17-beta-hydroxysteroid dehydrogenase type 3 (Rattus norvegicus); experiment: Inhibition of 17beta-HSD3 in rat testes microsomes using [14C]-4-androstene-3,17-dione as substrate measured based on 4% of initial enzyme transformation at 10 uM after 2 hrs; conditions: Testis; in short: as §2
[6] = biological target: T1, 17-beta-hydroxysteroid dehydrogenase type 3 (Rattus norvegicus); experiment: Inhibition of 17beta-HSD3 in rat testes microsomes using [14C]-4-androstene-3,17-dione as substrate measured based on 33% of initial enzyme transformation at 10 uM after 2 hrs; conditions: Testis; in short: as §2
[7] = biological target: T1, 17-beta-hydroxysteroid dehydrogenase type 3 (Rattus norvegicus); experiment: Inhibition of 17beta-HSD3 in rat testes microsomes using [14C]-4-androstene-3,17-dione as substrate measured based on 33% of initial enzyme transformation at 0.1 uM after 2 hrs; conditions: Testis; in short: as §2
[8] = biological target: T1, 17-beta-hydroxysteroid dehydrogenase type 3 (Rattus norvegicus); experiment: Inhibition of 17beta-HSD3 in rat testes microsomes using [14C]-4-androstene-3,17-dione as substrate measured based on 33% of initial enzyme transformation at 1 uM after 2 hrs; conditions: Testis; in short: as §2
[9] = biological target: T1, 17-beta-hydroxysteroid dehydrogenase type 3 (Rattus norvegicus); experiment: Inhibition of 17beta-HSD3 in rat testes microsomes using [14C]-4-androstene-3,17-dione as substrate measured based on 18% of initial enzyme transformation at 1 uM after 2 hrs; conditions: Testis; in short: as §2
[10] = biological target: T1, 17-beta-hydroxysteroid dehydrogenase type 3 (Rattus norvegicus); experiment: Inhibition of 17beta-HSD3 in rat testes microsomes using [14C]-4-androstene-3,17-dione as substrate measured based on 18% of initial enzyme transformation at 0.01 uM after 2 hrs; conditions: Testis; in short: as §2

Compound | Activity [1] | Activity [2] | inhibition [3] | inhibition [4] | inhibition [5] | inhibition [6] | inhibition [7] | inhibition [8] | inhibition [9] | inhibition [10]
COC(=O)[C@H](Cc1ccccc1)N1C[C@]2(CC[C@@]3(C)[C@@H](CC[C@@H]4[C@@H]3CC[C@]3(C)C(=O)CC[C@@H]43)C2)OC1=O | 0% | 0% | 72.1% | 48.3% | 87.7% |  |  |  |  | 
C[C@]12CC[C@@]3(C[C@@H]1CC[C@@H]1[C@@H]2CC[C@]2(C)C(=O)CC[C@@H]12)CN(Cc1ccc(Br)cc1)CC(=O)O3 | 21.8% | 45.7% |  |  |  | 91.6% | 79.1% | 92.9% |  | 
C[C@]12CC[C@@]3(C[C@@H]1CC[C@@H]1[C@@H]2CC[C@]2(C)C(=O)CC[C@@H]12)CN(CCCc1ccccc1)CC(=O)O3 | 64.9% | 55.5% |  |  |  | 92.3% | 74.9% | 90.5% |  | 
C[C@]12CC[C@@]3(C[C@@H]1CC[C@@H]1[C@@H]2CC[C@]2(C)C(=O)CC[C@@H]12)CN(CC(CN1CCOCC1)OC(=O)C1CCCCC1)C(=O)O3 (stereo partly specified) | 4.8% | 9.4% | 93.9% | 51.5% | 97.2% |  |  |  | 93.1% | 
C[C@]12CC[C@]3(CNCC(=O)O3)C[C@@H]1CC[C@@H]1[C@@H]2CC[C@]2(C)C(=O)CC[C@@H]12 | 9.7% | 32% | 44.7% | 0% | 82% |  |  |  |  | 
COC(=O)[C@@H](CC(C)C)N1C[C@]2(CC[C@@]3(C)[C@@H](CC[C@@H]4[C@@H]3CC[C@]3(C)C(=O)CC[C@@H]43)C2)OC1=O | 1.5% | 21.9% | 76.9% | 55.4% | 67.8% |  |  |  | 73.6% | 
O=C1OC2(CCCCC2)CN(Cc2ccccc2)[C@H]1Cc1ccccc1 |  |  |  |  |  | 29.2% |  |  |  | 
O=C1OC2(CCCCC2)CN[C@H]1Cc1ccccc1 |  |  |  |  |  | 20.6% |  |  |  | 
C[C@]12CC[C@@]3(C[C@@H]1CC[C@@H]1[C@@H]2CC[C@]2(C)C(=O)CC[C@@H]12)CN(CCCCc1ccccc1)CC(=O)O3 | 5.3% | 19.2% |  |  |  | 91.3% | 79.9% | 91.1% |  | 
C[C@]12CC[C@@]3(C[C@@H]1CC[C@@H]1[C@@H]2CC[C@]2(C)C(=O)CC[C@@H]12)CN(Cc1ccc(-c2ccccc2)cc1)CC(=O)O3 | 47.7% | 55.1% |  |  |  | 95.2% | 81.9% | 93.1% |  | 
C[C@]12CC[C@]3(CN[C@@H](Cc4ccccc4)C(=O)O3)C[C@@H]1CC[C@@H]1[C@@H]2CC[C@]2(C)C(=O)CC[C@@H]12 | 3.9% | 36.5% | 75% |  | 88.2% |  |  |  |  | 
C[C@]12CC[C@@]3(C[C@@H]1CC[C@@H]1[C@@H]2CC[C@]2(C)C(=O)CC[C@@H]12)CN(CCc1ccc(C(F)(F)F)cc1)CC(=O)O3 | 40.2% | 76.1% |  |  |  | 93.3% | 70.7% | 92.1% |  | 
C[C@]12CC[C@@]3(C[C@@H]1CC[C@@H]1[C@@H]2CC[C@]2(C)C(=O)CC[C@@H]12)CN(Cc1ccccc1)CC(=O)O3 | 8.1% | 30.5% | 90.9% | 56% | 95.2% | 94.3% | 80.8% | 91.6% | 89.2% | 27.2%
C[C@]12CC[C@]3(CN[C@H](Cc4ccccc4)C(=O)O3)C[C@@H]1CC[C@@H]1[C@@H]2CC[C@]2(C)C(=O)CC[C@@H]12 | 0% | 15.3% |  |  | 70.6% |  |  |  |  | 
C[C@]12CC[C@@]3(C[C@@H]1CC[C@@H]1[C@@H]2CC[C@]2(C)C(=O)CC[C@@H]12)CN(Cc1ccccc1)[C@H](Cc1ccccc1)C(=O)O3 | 9.9% | 50.1% | 61.7% |  |  |  |  |  |  | 
C[C@]12CC[C@@]3(C[C@@H]1CC[C@@H]1[C@@H]2CC[C@]2(C)C(=O)CC[C@@H]12)CN(Cc1ccc(OCc2ccccc2)cc1)CC(=O)O3 | 0% | 16.7% |  |  |  | 93.4% | 80.4% | 90.8% |  | 
COC(=O)[C@H](CC(C)C)N1C[C@]2(CC[C@@]3(C)[C@@H](CC[C@@H]4[C@@H]3CC[C@]3(C)C(=O)CC[C@@H]43)C2)OC1=O | 0% | 8.4% | 82.3% | 57.6% | 88.4% |  |  |  | 93.6% | 
COC(=O)[C@@H](Cc1ccccc1)N1C[C@]2(CC[C@@]3(C)[C@@H](CC[C@@H]4[C@@H]3CC[C@]3(C)C(=O)CC[C@@H]43)C2)OC1=O | 0% | 29.2% | 74.3% | 56.1% | 80.8% |  |  |  |  | 
C[C@]12CC[C@@]3(C[C@@H]1CC[C@@H]1[C@@H]2CC[C@]2(C)C(=O)CC[C@@H]12)CN(Cc1ccccc1)[C@@H](Cc1ccccc1)C(=O)O3 | 6.1% | 53.7% | 81% |  | 83.6% |  |  |  |  | 
COC(=O)CN1C[C@]2(CC[C@@]3(C)[C@@H](CC[C@@H]4[C@@H]3CC[C@]3(C)C(=O)CC[C@@H]43)C2)OC1=O | 11% | 33.8% | 54.6% | 9% | 80.8% |  |  |  |  | 
C[C@]12CC[C@@]3(C[C@@H]1CC[C@@H]1[C@@H]2CC[C@]2(C)C(=O)CC[C@@H]12)CN(Cc1ccc(OC(F)(F)F)cc1)CC(=O)O3 | 45.9% | 74.9% |  |  |  | 95.7% | 79% | 93.8% |  | 
C[C@]12CC[C@@]3(C[C@@H]1CC[C@@H]1[C@@H]2CC[C@]2(C)C(=O)CC[C@@H]12)CN(CCc1ccccc1)CC(=O)O3 | 48.9% | 79.7% |  |  |  | 95.2% | 78.5% | 92.2% |  | 
CC(C)C[C@H]1C(=O)O[C@@]2(CC[C@@]3(C)[C@@H](CC[C@@H]4[C@@H]3CC[C@]3(C)C(=O)CC[C@@H]43)C2)CN1Cc1ccccc1 | 8.4% | 44.2% | 77.3% | 62.9% | 87.1% |  |  |  | 93.1% | 
CC(C)C[C@@H]1NC[C@]2(CC[C@@]3(C)[C@@H](CC[C@@H]4[C@@H]3CC[C@]3(C)C(=O)CC[C@@H]43)C2)OC1=O | 14.5% | 11.1% | 69.3% | 39.4% | 83.8% |  |  |  | 84.9% | 
CC(C)C[C@@H]1C(=O)O[C@@]2(CC[C@@]3(C)[C@@H](CC[C@@H]4[C@@H]3CC[C@]3(C)C(=O)CC[C@@H]43)C2)CN1Cc1ccccc1 | 6.2% | 47.7% | 56.5% | 45.9% | 82.3% |  |  |  |  | 
C[C@]12CC[C@@]3(C[C@@H]1CC[C@@H]1[C@@H]2CC[C@]2(C)C(=O)CC[C@@H]12)CN(Cc1ccc(C(F)(F)F)cc1)CC(=O)O3 | 12.3% | 31.7% |  |  |  | 91.2% | 83.4% | 94% |  | 
CC(C)C[C@H]1NC[C@]2(CC[C@@]3(C)[C@@H](CC[C@@H]4[C@@H]3CC[C@]3(C)C(=O)CC[C@@H]43)C2)OC1=O | 7.9% | 23.6% | 50.2% | 17.9% | 77.7% |  |  |  |  | 
